This excerpt belongs to a sample that is enriched for hits.
STK33 inh = inhibitors of purified STK33 kinase, primary screen, biochemical, ADP-Glo luminescence, homogeneous, cell-free. Serine/threonine-protein kinase 33 (Homo sapiens), Q9BYT3. MBP phosphorylation. inhibition, % at 10 µM. 320,000 tested, 0.073% active. AID 2661, 2010;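 active = inhibition at or above 25%, using the most active replicate where run in duplicate; inactive = inhibition below 25%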
CDK5 p35 inh = inhibitors of human CDK5/p35 kinase, primary screen, biochemical, single concentration; 330,000 tested, 0.01% active; Recombinant CDK5/p35, ADP-Glo luminescence, 60 min; inhibition, % at 10 µM; Cyclin-dependent kinase 5 (Homo sapiens) + Cyclin-dependent kinase 5 activator 1 (Homo …;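 active = highest replicate inhibition of at least 50% and at least 75% of replicates reaching 50%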
GSK3beta inhib = human GSK3beta kinase inhibitors, primary screen, biochemical, cell-free homogeneous, HTS; Glycogen synthase kinase-3 beta (Homo sapiens), P49841; GST-GSK3beta kinase, ADP-Glo luminescence, 60 min; hits give low values; activity score (negative = inhibition), % at 10 µM; 300,000 tested, 0.038% active; AID 2097, 2009;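 active = more than half of replicate wells score below -50%, meaning over 50% inhibition versus plate controls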
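Test system: GST-tagged human GSK3beta kinase, cell-free; evaluation: activity score scaled between in-plate DMSO and GW8510 controls; measured by: ADP-Glo luminescence; incubation: 60 min reaction, RT; benchmarks: DMSO and 20 µM GW8510; reagent: peptide substrate plus 25 µM ATP (final); medium: Tris/MgCl2 kinase buffer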
DYRK1A inh = rat Dyrk1A kinase inhibitors, primary screen, biochemical, single point, plate reader; ADP-Glo luminescence, NFATc1 peptide; inhibition, % at 12.5 µM; 310,000 tested, 0.43% active; in the data active = inhibition above about 50%
GSK3A inh = blockers of GSK3A enzyme activity – biochemical, luminescence, cell-free homogeneous, HTS, primary screen. AID 2650, 2010. inhibition, % at 10 µM. 320,000 tested, 0.1% active. GSK-3 alpha kinase, ADP-Glo luminescence, 60 min. Glycogen synthase kinase-3 alpha (Homo sapiens), P49840;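 active = more than half of replicates show inhibition above 20%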;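 note: GST-tagged GSK-3 alpha with peptide substrate and 25 µM ATP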
Target sequence (P49840 whole entry, looked up): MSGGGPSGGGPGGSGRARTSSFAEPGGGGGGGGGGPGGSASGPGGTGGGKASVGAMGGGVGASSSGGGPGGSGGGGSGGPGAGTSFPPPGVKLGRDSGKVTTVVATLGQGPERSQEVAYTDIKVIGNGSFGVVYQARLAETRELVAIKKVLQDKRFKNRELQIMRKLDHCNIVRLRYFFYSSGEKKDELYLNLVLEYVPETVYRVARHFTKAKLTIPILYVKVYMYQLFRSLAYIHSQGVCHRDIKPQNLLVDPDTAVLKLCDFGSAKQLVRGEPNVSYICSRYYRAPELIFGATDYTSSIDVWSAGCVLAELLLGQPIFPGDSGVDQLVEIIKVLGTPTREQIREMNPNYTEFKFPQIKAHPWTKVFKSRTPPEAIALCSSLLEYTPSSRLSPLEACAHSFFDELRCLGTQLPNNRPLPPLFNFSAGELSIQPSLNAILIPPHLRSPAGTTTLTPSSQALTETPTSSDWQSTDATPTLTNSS
Dyrk1A artifact = ADP-Glo luciferase interference without Dyrk1A, dose response, artefact control for Dyrk1A inhibitor project, biochemical, luminescence, cherry-pick, set 02. 1,300 tested, under 10 active. shares compounds with DYRK1A inh. ADP-Glo luciferase artifact assay, no Dyrk1A. AC50, µM (titrated, usually from 12 µM);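 active = fitted half-maximal dose AC50 no more than ten times the top valid tested dose, with luminescence dropping as dose rises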
Numbers stand for hits; i = inactive; nt = not tested or not shown; ! = a repeat was not active.

SMILES	STK33 inh	CDK5 p35 inh	GSK3beta inhib	DYRK1A inh	GSK3A inh	Dyrk1A artifact
O=C(Nc1ccc(Cl)cc1)c1csc(-c2ccncc2)n1	i	i	i	51	i	i
Cc1[nH]nc2c1-c1nc3ccccc3nc1C(C)(C)C2	i	i	i	80	i	i
COc1ccc(N2CCN(C(=O)COC(=O)CNC(=O)c3ccccc3)CC2)cc1	i	i	i	i	i	nt
CC1CCc2sc(NC(=O)c3ccc(N4C(=O)CCC4=O)cc3)c(C(N)=O)c2C1 (stereo not drawn)	i	i	i	i	i	nt
Nc1cc2c([N+](=O)[O-])cccc2o1	i	i	i	60	i	i
O=C1C=C(N2CCOCC2)c2ccccc2C1=O	i	i	i	56	i	i
O=C(Nc1ccncc1)c1c(Cl)cccc1Cl	i	i	nt	i	i	nt
COc1ccc(-c2nc(-c3ccccn3)ncc2S(C)(=O)=O)cc1	i	i	i	i	nt	nt
O=C(Nc1nc(-c2ccc3c(c2)OCCO3)cs1)c1ccco1	i	i	i	73.4	i	i
CC(C)C[C@H]1COCCS(=O)(=O)N1Cc1ccc(Cl)c(Cl)c1	i	i	i	51	i	i
O=C(Cn1cnc2ccccc21)Nc1cccc(S(=O)(=O)N2CCCC2)c1	i	i	nt	i	i	nt
O=C(N=C1SC2CS(=O)(=O)CC2N1c1ccccc1Cl)C1CCCO1 (stereo not drawn)	i	i	i	i	i	nt
CCOc1ccc(/C=C2\SC(N3CCc4ccccc4C3)=NC2=O)cc1	i	i	i	i	i	nt
CCOC(=O)CSC1=NC(=O)/C(=C/c2ccc(OC)cc2)S1	i	i	i	71	i	i
O=C(Nc1ncc2c(n1)-c1ccccc1CC2)c1ccc(Cl)cc1	i	i	i	59	i	i
CCOC(=O)C1=C(C)OC(N)=C(C#N)C1c1ccc(C)s1 (stereo not drawn)	i	i	i	i	i	nt
NS(=O)(=O)c1ccc(N=Nc2c(O)c(C(=O)O)cc3ccccc23)cc1	i	i	i	54	i	i
CCCc1nc2c([nH]1)c(=O)n(C)c(=O)n2C	i	i	i	i	i	nt
NC(N)=NC(=O)c1nc(Cl)c(N)nc1N	i	i	i	64!	i	i
Cc1nc(N)[nH]c(=O)c1CCCNc1ccc(CCC2(CCl)OCCO2)cc1	nt	i	nt	nt	nt	nt
CCCCn1c(NCCO)nc2ccccc21	i	i	i	58	i	i
CCOC(=O)c1ccc(NC(=S)Nc2ccc(Br)cc2N)cc1	i	i	i	63	i	i
O=c1cc(-c2ccccc2Cl)oc2c(NS(=O)(=O)c3ccccc3C(F)(F)F)ccc(O)c12	i	i	i	59	i	i
O=C1N/C(=N/S(=O)(=O)Cc2ccccc2)S/C1=C/c1ccc2c(c1)OCO2	i	i	i	92	71	i
O=C(/C=C/c1ccccc1)Nc1nc(-c2ccncc2)cs1	i	i	nt	71.5	i	i
SMILES	STK33 inh	CDK5 p35 inh	GSK3beta inhib	DYRK1A inh	GSK3A inh	Dyrk1A artifact
COC(=O)CSCC(=O)Nc1nnc(-c2ccccc2C)s1	i	i	i	i	i	nt
O=C(O)c1[nH]c2ccc(Br)cc2c1CCN1C(=O)c2cccc([N+](=O)[O-])c2C1=O	i	i	i	51.4	i	i
O=C(Nc1ccc2cn[nH]c2c1)c1ccccc1F	i	i	i	54	i	i
O=C(Nc1nc2ccc([N+](=O)[O-])cc2s1)C1CCCO1 (stereo not drawn)	i	i	i	66	i	i
Cc1cc(-c2nnc(CCC(=O)N3CCN(Cc4cccnc4)CC3)o2)c(C)o1	i	i	i	i	i	nt
COCCCNC1=C(Cl)C(=O)c2ccccc2C1=O	i	i	i	nt	i	nt
O=C(Nc1ccc(Oc2cccnc2)cc1)C1CCN(Cc2cccc(Cl)c2)CC1	i	i	i	i	i	nt
COc1c2c(cc3oc(=O)ccc13)OC(C)(C)C=C2	i	i	i	i	i	nt
CCC(=O)Nc1c(C#N)c2nc3ccccc3nc2n1C1CCCCC1	i	i	i	i	i	nt
N=C(N)c1ccc(N=Nc2c(O)ccc3c2[nH]c2ccccc23)cc1	nt	i	nt	78	nt	i

Bioassay records from PubChem BioAssay.
